# Bioassay records as filed in PubChem.
# ABHD4 inh – inhibits mouse alpha/beta hydrolase domain 4 | Q8VD66 | purified mABHD4, FP-Rh probe fluorescence polarization | inhibition, % at 8.92 µM | hit rate 0.54% among 370,000;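 active means inhibition exceeding the mean over every tested compound plus 3 SD, cut at about 30% in these data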;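 further: 0% = plate median of compound wells and 100% = S159A mutant with DMSO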
# Target sequence (Q8VD66 whole entry, looked up, the tested form may be a part): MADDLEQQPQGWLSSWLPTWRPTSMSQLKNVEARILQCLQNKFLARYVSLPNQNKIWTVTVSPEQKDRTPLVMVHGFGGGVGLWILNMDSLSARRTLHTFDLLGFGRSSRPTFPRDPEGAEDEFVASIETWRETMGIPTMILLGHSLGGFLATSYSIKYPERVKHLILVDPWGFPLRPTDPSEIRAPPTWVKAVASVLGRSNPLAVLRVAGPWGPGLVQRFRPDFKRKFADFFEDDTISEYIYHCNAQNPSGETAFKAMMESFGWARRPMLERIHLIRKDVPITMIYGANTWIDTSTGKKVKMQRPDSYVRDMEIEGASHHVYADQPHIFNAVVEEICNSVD
#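 Doses – 8.92 µM, single dose · Material – wild-type mouse ABHD4 protein · Replication – single well per compound (singlicate) · Measure – percent inhibition of probe binding, normalized to plate controls · Schedule – 45 min compound pre-incubation plus 60 min probe step, 25 °C · Detection – fluorescence polarization with parallel and perpendicular emission, 525/598 nm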
# PRMT1 inh – inhibitors of human PRMT1 | AID 652257 | inhibition, % at 2.79 µM | recombinant PRMT1, activity-based probe fluorescence polarization | Q99873 | hit rate 1.3% among 370,000;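 active means inhibition above about 21% made by adding two undisclosed values, limit read from the data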
# SIAE primary – inhibitors of human sialic acid acetylesterase SIAE | Q9HAT2 | SIAE FP-Rh probe binding, fluorescence polarization | inhibition, % at 9.66 µM | hit rate 0.69% among 370,000 | AID 1053197;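 active means inhibition above a cutoff: mean of compounds within the control limits plus 3 SD of those, cut at about 17% in these data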;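 further: 0% = plate median of compound wells and 100% = probe without SIAE protein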
# TCR-CD3 inh – blocks the human TCR-CD3 interaction; TAMRA-labeled TCR probe fluorescence, biochemical; inhibition, % at 9.4 µM; hit rate 0.37% among 360,000; in the data active means inhibition above about 19%;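 further: recombinant mutant TCR 2C K166C tagged with TAMRA read by polarization; 0% = receptor in buffer alone and 100% = receptor with positive control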
# HTRA1 inh – inhibitors of human serine peptidase HTRA1; recombinant HTRA1, FP-rhodamine activity-based probe, fluorescence polarization; inhibition, % at 5.96 µM; hit rate 0.5% among 340,000; AID 504803; in the data active means inhibition above about 36%;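 further: 0% = enzyme with DMSO and 100% = wells lacking enzyme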
# Numbers without * were called inactive; . = no result given. Rows were chosen to be rich in hits. Some 2.5% of all compounds tested hit in one or more screens of this group.
SMILES,ABHD4 inh,PRMT1 inh,SIAE primary,TCR-CD3 inh,HTRA1 inh
O=C(CC(SCc1ccco1)c1ccc(O)cc1)c1cccs1 (stereo unspecified),-17.4,21.6*,-1.3,9.4,-19.0
COc1ccc(S(=O)(=O)N2N=C(c3cccc(NS(C)(=O)=O)c3)CC2c2ccco2)cc1 (stereo unspecified),6.4,23.5*,-7.6,-1.3,-5.8
O=C(CN1C(=O)/C(=C\c2ccco2)SC1=S)Nc1ccc(O)cc1C(=O)O,-21.2,43.4*,8.7,-4.1,-4.5
Nc1nonc1-n1nnc(C(=O)N/N=C/c2cccnc2)c1CSC1=NCCS1,6.2,47.4*,-0.6,2.1,-1.2
COc1ccc(Nc2nnc(-c3ccc4c(c3)OCO4)o2)cc1,6.5,23.7*,-0.4,2.3,.
CCOc1ccc(/C=N/Nc2nc(C)cs2)c(O)c1,4.3,21.4*,3.3,2.0,17.2
NC(=S)NN=CCn1cc([N+](=O)[O-])c(=O)[nH]c1=O,4.6,23.8*,3.8,1.7,3.5
O=C1C(=O)N(Cc2ccc(-c3ccc(Cl)nc3)cc2)c2ccc(OC(F)(F)F)cc21,3.5,5.3,8.7,.,.
Cc1ccc(-n2c(Cc3cccs3)nnc2SCC(=O)Nc2ccc(OCc3ccccc3)cc2)cc1,-22.0,-0.1,-7.5,.,.
COC(=O)Cc1ccc(NC(=S)N2CCCC(CO)C2)cc1 (stereo unspecified),-3.5,2.3,2.6,-3.2,-5.7
COc1ccc([N+](=O)[O-])c(S(=O)(=O)c2ccccc2)n1,1.8,24.7*,3.7,-6.2,.
CCCCNC(=O)c1sc(=S)n2c1[nH]c(=O)c1ccc(C(=O)NCCc3ccc(OC)c(OC)c3)cc12,.,.,.,.,3.0
CCOC(=O)[C@@]12CN(C(=O)OC(C)(C)C)CC=C1N(Cc1ccc(OC)cc1)C(=O)[C@H]2CC(=O)N1CCN(C(=O)c2ccco2)CC1,5.0,-0.9,8.9,.,.
CC(C)(C)c1ccc(S(=O)(=O)N2CCCC(C(=O)NCc3ccco3)C2)cc1 (stereo unspecified),2.2,-0.5,-2.0,.,.
COc1cc(OC)cc(-c2nnc(SCc3ccc(C(=O)O)cc3)o2)c1,-17.6,22.3*,-7.9,-6.1,0.5
Cc1ccccc1NC(=O)c1c(C)[nH]c(=S)c(C#N)c1-c1ccco1,-8.1,24.5*,-6.2,-3.2,-14.5
COc1ccc(CN2CCC(CNC(=O)Nc3ccc(Cl)cc3)CC2)cc1,1.7,3.6,0.3,.,.
COC(=O)[C@H](CC(C)C)N(CCCc1cn(CC2CCCCC2)nn1)S(=O)(=O)c1ccccc1Br,2.9,2.8,-2.6,.,.
CCOC(=O)[C@]12CCCC=C1N(CCCOC)C(=O)[C@@H]2CC(=O)NCc1cccc(C(F)(F)F)c1,-1.9,-2.5,4.4,.,.
Cc1ccc(C(c2ccc(C)o2)c2cccc([N+](=O)[O-])c2O)o1,17.5,12.3,7.0,3.0,-1.1
CCCN1CNC(=S)N(Cc2ccccc2)C1,7.5,-1.8,-3.9,-3.7,4.2
CCOc1cc(CCNC(=O)c2cc3ccsc3n2C)ccc1OC,2.7,-0.5,3.2,.,.
CC1=NN(C(=O)c2ccccc2C)C(O)(c2ccc(Cl)cc2)C1 (stereo unspecified),-2.0,-0.7,5.5,14.3,20.7
CC(C)(C)NC(=O)c1ccccc1-c1nc2ccccc2s1,6.2,23.7*,-3.7,1.8,0.8
Cc1cc(Br)cn2c(Cc3ccccc3C(F)(F)F)c(-c3ccc(F)cc3)nc12,-25.3,1.6,-8.9,-8.2,.
SMILES,ABHD4 inh,PRMT1 inh,SIAE primary,TCR-CD3 inh,HTRA1 inh
CCOc1cc(/C=C2\C(=O)N(CCc3ccc(OC)c(OC)c3)C(C)=C2C(=O)OC)ccc1O,17.4,26.5*,5.7,-1.2,-2.2
c1ccc(CN2CCN(C3=Nc4cccc5cccc3c45)CC2)cc1,6.0,-1.2,-3.7,-0.3,1.3
Cn1cnc([N+](=O)[O-])c1S(=O)(=O)Oc1cccc2ccccc12,1.9,23.0*,-1.7,4.5,5.6
Cc1ccc(S(=O)(=O)c2ccc([N+](=O)[O-])o2)cc1,-1.1,75.6*,2.9,-5.6,2.0
COc1ccc2nc(Nc3sc4c(c3C(N)=O)CCCC4)sc2c1,22.0,45.5*,-33.6,-7.3,-5.2
COC/C=C/C1=CC2=CC(=O)C(C)(OC(=O)c3cnc4ccccc4n3)C(=O)C2=CN1Cc1ccc(OC)cc1 (stereo unspecified),25.8,17.9,7.7,15.7,10.4
CC(=O)NC1C(=O)N(CCN2CCOCC2)c2ccc(Cl)cc21 (stereo unspecified),8.8,21.9*,0.6,3.8,-0.8
Cc1ccccc1C1CC(=O)Oc2cc(O)ccc21 (stereo unspecified),.,.,.,.,52.8*
Cc1c(CCOC(=O)c2ccc(Cl)cc2Cl)sc[n+]1CC(=O)c1ccc(Br)cc1,29.1,7.4,-1.1,-0.1,-23.4
COc1ccc(NS(=O)(=O)c2cccc(C(=O)NCc3ccco3)c2)cc1,-8.0,22.8*,-1.2,-2.8,-1.4
CC(C)(C)OC(=O)N1Cc2ccccc2C[C@H]1C(=O)N1CCC[C@H]1C(=O)O,-3.6,0.1,0.3,-2.2,6.3
CC(=O)Oc1cccc2c1C(=O)C1CC=CC(OC(C)=O)C1C2=O (stereo unspecified),2.1,56.5*,-6.0,5.4,15.3
CCOC(=O)[C@]12CCCC=C1N(CCCOC)C(=O)[C@@H]2CC(=O)N1CCCC1,-2.8,-2.1,-3.1,.,.
O=C(Nc1cc(S(=O)(=O)N2CCOCC2)ccc1O)c1ccc2c(c1)S(=O)(=O)c1ccccc1C2=O,9.2,21.5*,1.0,0.4,-2.9
CCOc1ccc(CN2C(=O)c3ccccc3C2=O)cc1C(=O)O,2.3,0.8,2.7,3.2,0.5
O=C(O)CSc1cc(NS(=O)(=O)c2ccc(Cl)cc2)c2ccccc2c1O,39.2*,43.9*,10.2,6.7,23.1
Cc1c(OCC(F)(F)F)ccnc1CS(=O)c1nc2ccccc2[nH]1 (stereo unspecified),14.6,28.4*,6.3,6.4,5.3
Cc1ccc(Cn2cc(COC(=O)NCC(C)C)nn2)cc1,-1.4,-6.8,-3.7,.,.
COC(=O)c1ccc(Cn2ccc3ccc(-c4ccc5ccn(C(=O)c6cccc(OC)c6)c5c4)cc32)cc1,-1.7,-5.5,-5.9,.,.
COc1cc(NC(=S)N2CCCC(CO)C2)cc(OC)c1 (stereo unspecified),-8.6,21.1*,-4.8,-1.2,7.8
CCCN1C(=O)S/C(=C/c2ccc(N3CCOCC3)o2)C1=O,1.9,8.4,-5.8,-7.8,-8.1
CC(C)(C)c1csc(NNC(=O)c2ccc(Br)cc2)n1,-5.2,23.3*,-7.0,0.1,19.6
O=C(O)COc1ccccc1/C=C1\SC(=S)N(/N=C/c2ccccc2O)C1=O,7.7,22.5*,0.9,-2.2,9.2
Cc1cc(C)cc(C(=O)OCCCN(C)C2CN(Cc3cn(Cc4cccc(F)c4)nn3)S(=O)(=O)C2)c1 (stereo unspecified),-8.3,-3.3,3.1,.,.
CC(C)CC1NC(=O)N(CC(=O)N2c3ccccc3NC(=O)C2(C)C)C1=O (stereo unspecified),2.1,1.1,20.2*,-0.4,-1.5
O=C(NCc1ccccc1)[C@@H]1CCCN1C(=O)[C@H]1CCCN1C(=O)c1cccc(F)c1,1.0,-4.9,5.3,-1.0,.
CCCCCCCCN1C(=O)[C@@H](CC(=O)N2CCCCC2)C[C@@]2(C(=O)OC)C1=C[C@H](C(C)C)O[C@@H]2C1CC1,6.5,1.0,0.0,.,.
N#CC1=C(S)N=C(N)C(c2nc(-c3ccccc3)cs2)C12CCCC2 (stereo unspecified),-19.4,33.4*,-19.8,-3.9,-0.4
COc1ccc(NC(=O)CSc2nnc(-c3ccccc3C)n2N)cc1,7.3,21.4*,-5.5,6.2,6.0
CC1=CC(=O)C(C(C)C)=C/C1=N\OS(=O)(=O)c1ccccc1,1.9,7.9,4.3,.,.
